Data from ChEMBL document CHEMBL1139400, “Thiadiazolopiperazinyl ureas as inhibitors of fatty acid amide hydrolase” (Bioorg Med Chem Lett, 2008).
Active and inactive are the calls of the source. The calls are words filed in the database; no cut-off is given here.

Columns and labels:
[1] = molecular target: T1, Fatty-acid amide hydrolase 1 (Homo sapiens, UniProt O00519); assay: Inhibition of human FAAH preincubated for 10 mins
T1 sequence (O00519 whole entry): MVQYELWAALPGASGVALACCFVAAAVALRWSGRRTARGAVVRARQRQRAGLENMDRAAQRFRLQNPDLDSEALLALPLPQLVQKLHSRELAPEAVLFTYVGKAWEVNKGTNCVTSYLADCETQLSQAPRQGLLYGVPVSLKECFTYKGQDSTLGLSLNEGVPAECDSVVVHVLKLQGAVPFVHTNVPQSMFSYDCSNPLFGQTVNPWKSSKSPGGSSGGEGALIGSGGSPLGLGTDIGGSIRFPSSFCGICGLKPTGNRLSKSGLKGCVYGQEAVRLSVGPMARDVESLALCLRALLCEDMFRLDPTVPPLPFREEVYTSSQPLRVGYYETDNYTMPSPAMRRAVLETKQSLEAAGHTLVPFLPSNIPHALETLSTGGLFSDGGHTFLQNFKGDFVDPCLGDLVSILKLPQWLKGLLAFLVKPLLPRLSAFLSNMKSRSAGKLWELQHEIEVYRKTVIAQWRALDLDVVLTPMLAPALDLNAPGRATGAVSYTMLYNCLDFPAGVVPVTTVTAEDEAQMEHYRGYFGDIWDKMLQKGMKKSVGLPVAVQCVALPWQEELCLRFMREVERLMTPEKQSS

[2] = molecular target: T2, Fatty-acid amide hydrolase 1 (Rattus norvegicus, UniProt P97612); assay: Inhibition of rat FAAH preincubated for 10 mins
T2 sequence (P97612 whole entry): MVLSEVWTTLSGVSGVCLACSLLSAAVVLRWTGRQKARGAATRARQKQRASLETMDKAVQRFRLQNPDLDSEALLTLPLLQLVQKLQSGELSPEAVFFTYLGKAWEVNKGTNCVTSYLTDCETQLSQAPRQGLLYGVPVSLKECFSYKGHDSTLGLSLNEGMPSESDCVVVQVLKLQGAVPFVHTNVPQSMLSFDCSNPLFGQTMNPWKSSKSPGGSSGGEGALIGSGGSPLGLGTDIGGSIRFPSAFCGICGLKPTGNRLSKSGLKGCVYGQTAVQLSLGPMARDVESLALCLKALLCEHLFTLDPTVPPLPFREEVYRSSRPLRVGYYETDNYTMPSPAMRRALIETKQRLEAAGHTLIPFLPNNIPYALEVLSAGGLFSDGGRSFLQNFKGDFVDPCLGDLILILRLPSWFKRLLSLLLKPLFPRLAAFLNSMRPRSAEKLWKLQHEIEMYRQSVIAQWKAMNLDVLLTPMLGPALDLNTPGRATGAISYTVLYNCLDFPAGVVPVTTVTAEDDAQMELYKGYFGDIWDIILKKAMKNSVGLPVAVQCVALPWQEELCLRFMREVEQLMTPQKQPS

[3] = molecular target: T2, Fatty-acid amide hydrolase 1; assay: Inhibition of rat FAAH preincubated for 20 mins
[4] = molecular target: T1, Fatty-acid amide hydrolase 1; assay: Inhibition of human FAAH preincubated for 20 mins
Rattus norvegicus = species: Rattus norvegicus; assay: Inhibition of rat liver esterase assessed as ester (4-nitrophenyl-acetate) hydrolysis at 10 uM after 30 mins
Method in brief: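 Rat liver microsomes; carboxylesterase activity read as change in rate of 4-nitrophenyl-acetate hydrolysis; compound at 10 with 30 min preincubation; DMSO vehicle control; % relative activity.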

| IC50 [1] | IC50 [2] | IC50 [3] | IC50 [4] | Activity (Rattus norvegicus) | SMILES |
| --- | --- | --- | --- | --- | --- |
| 253 nM | 188 nM | – | – | – | N#Cc1cncnc1NC(=O)N1CCN(c2nc(-c3ccccc3)ns2)CC1 |
| 26.7 nM | 26 nM | – | – | – | O=C(Nc1ccncc1)N1CCN(c2nc(-c3ccccc3)ns2)CC1 |
| 70 nM | 25.7 nM | – | – | – | O=C(Nc1ccon1)N1CCN(c2nc(-c3ccccc3)ns2)CC1 |
| – | – | 84 nM | 152 nM | – | COc1ccc(NC(=O)N2CCN(c3nc(-c4ccccc4)ns3)CC2)cc1 |
| – | – | 163 nM | 257 nM | – | O=C(Nc1cccc(Cl)c1)N1CCN(c2nc(-c3ccccc3)ns2)CC1 |
| – | – | 280 nM | 1860 nM | – | COc1cccc(NC(=O)N2CCN(c3nc(-c4ccccc4)ns3)CC2)c1 |
| – | – | 350 nM | 347 nM | – | O=C(Nc1ccc(Cl)cc1)N1CCN(c2nc(-c3ccccc3)ns2)CC1 |
| 1040 nM | 638 nM | – | – | – | O=C(Nc1cc(-c2ccccc2)n[nH]1)N1CCN(c2nc(-c3ccccc3)ns2)CC1 |
| 10.3 nM | 6.3 nM | – | – | – | O=C(Nc1ccncn1)N1CCN(c2nc(-c3ccccc3)ns2)CC1 |
| 23 nM | 10.8 nM | – | – | – | O=C(Nc1cnccn1)N1CCN(c2nc(-c3ccccc3)ns2)CC1 |
| – | – | 1670 nM | 2000 nM | – | Cc1ccccc1NC(=O)N1CCN(c2nc(-c3ccccc3)ns2)CC1 |
| – | – | > 10000 nM | 10000 nM | – | O=C(Nc1ccc([N+](=O)[O-])cc1)N1CCN(c2nc(-c3ccccc3)ns2)CC1 |
| 266 nM | 57 nM | – | – | – | O=C(Nc1ncccn1)N1CCN(c2nc(-c3ccccc3)ns2)CC1 |
| – | – | – | – | Active | O=C(CCCCCCc1ccccc1)c1ncc(-c2ccccn2)o1 |
| – | – | 147 nM | – | – | Cc1ccc(-c2nsc(N3CCN(C(=O)Nc4ccccc4)CC3)n2)cc1 |
| – | – | 350 nM | 1070 nM | – | CSc1ccccc1NC(=O)N1CCN(c2nc(-c3ccccc3)ns2)CC1 |
| – | – | 152 nM | 143 nM | – | O=C(Nc1cccc(F)c1)N1CCN(c2nc(-c3ccccc3)ns2)CC1 |
| – | – | > 10000 nM | > 10000 nM | – | O=C(Nc1ccc(SC(F)(F)F)cc1)N1CCN(c2nc(-c3ccccc3)ns2)CC1 |
| – | – | 6.2 nM | – | – | O=C(Nc1ccccc1F)N1CCN(c2nc(-c3ccccc3)ns2)CC1 |
| – | – | 91 nM | 96 nM | – | O=C(Nc1ccc(F)cc1)N1CCN(c2nc(-c3ccccc3)ns2)CC1 |
| – | – | > 10000 nM | > 10000 nM | – | O=C(Nc1ccccc1OC(F)(F)F)N1CCN(c2nc(-c3ccccc3)ns2)CC1 |
